Results as given in ChEMBL document CHEMBL1152475, “Investigation of the antioxidant properties of some new 4-hydroxycoumarin derivatives” (Eur J Med Chem, 2009).
Activity calls are given as the source filed them. No cut-off for these calls is given here.

Tests used:
[1] = Antioxidant activity assessed as luminol-dependent chemiluminescence at 100 uM relative to control; type: functional
Outline: (§1)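 Chemiluminescence run in 1 ml PBS with 0.1 mM luminol and 0.06 mM NaOCl to generate ClO⁻. Compound at several concentrations up to 10^-4 mol/L, or buffer for controls. CL recorded every 50 ms after NaOCl addition in flash mode. Scavenger index (CL-SI) expressed relative to the buffer control, set at 100%.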

[2] = Antioxidant activity assessed as luminol-dependent chemiluminescence at 1 uM; type: functional; outline: as §1
[3] = test system: EJ; assay: Cytotoxicity against human EJ cells; type: functional, cell-based
[4] = Antioxidant activity assessed as decrease in luminol-dependent chemiluminescence's scavenger index; type: functional; outline: as §1
[5] = test system: HL-60; assay: Cytotoxicity against human HL60 cells; type: functional, cell-based
[6] = test system: HUVEC; assay: Cytoprotective activity against linoleic acid hydroperoxide-induced toxicity in HUVEC cells after 3 hrs; type: functional, cell-based; settings: Homo sapiens

Compound	Activity [1]	Activity [4]	also measured
CCOC(=O)C(C(C)=O)C(c1ccc(C(=O)O)cc1)c1c(O)c2ccccc2oc1=O (stereo not given)	Active	–	–
CCOC(=O)C(C(C)=O)C(c1ccc(O)cc1)c1c(O)c2ccccc2oc1=O (stereo not given)	Active	–	Activity [2]: Active
CCOC(=O)C(C(C)=O)C(c1cccc([N+](=O)[O-])c1)c1c(O)c2ccccc2oc1=O (stereo not given)	7%	Dose-dependent effect	Activity [3]: Active; Activity [5]: Active
O=c1ccc2cc(O)c(O)cc2o1	–	–	Activity [6]: Active
CCOC(=O)C(C(C)=O)C(c1cc(OC)c(OC)c(OC)c1)c1c(O)c2ccccc2oc1=O (stereo not given)	Active	Dose-dependent effect	–
